# Measured values: ChEMBL document CHEMBL4513216, “Probing the Open Global Health Chemical Diversity Library for Multistage-Active Starting Points for Next-Generation Antimalarials” (ACS Infect Dis, 2020)
# Assay: Toxicity liver stage against HepG2, at 10uM
# Assay type: cell-based
# Parameters: test concentration 10 uM, cell line HepG2-A16-CD81EGFP
# Conditions: human, HepG2-A16-CD81EGFP cells; read-out: INHIBITION
# Summary of the method: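 Uninfected HepG2-A16-CD81EGFP cells, 3 × 10^3 per well, 1536-well, plated on prespotted compound at 10 μM final, parasite-free screening media added to match infected plates; puromycin 10 μM positive, DMSO 0.5% negative; run in parallel with 48 h PbLuc assay at 37 °C, 5% CO2; viability by CellTiter-Glo luminescence, normalized to controls.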
row,SMILES,cytotoxicity at 10 µM
1,COc1ccc(C2(C(=O)N3C[C@@H](C(=O)O)[C@H](C(C)C)C3)CC2)cc1,-8.36%
2,Cc1nc2c(c(NCCc3nccs3)n1)CCN(CC1CC1)CC2,-1.38%
3,CCc1nc(CCNS(=O)(=O)c2cccc(C(=O)N(C)CC)c2)cs1,-36.2%
4,O=C(CCN1CCC(C(=O)c2cc(F)ccc2F)CC1)NC1CCCC1,4.76%
5,CCCc1nnsc1C(=O)NCC1CCN(C(=O)c2ccncc2)CC1,16.2%
6,O=C(c1ccc2c(c1)CCCC2)N1CCn2ncnc2C1,-4.9%
7,Cc1cnn(C2CCCN(C(=O)c3cc[nH]n3)C2)c1 (stereo not given),-18.3%
8,CNc1cc(N2CCCC2CNCc2cnc(C)s2)ncn1 (stereo not given),-3.78%
9,CN(C)C(=O)c1cn2cc(-c3ccccc3Cl)n(CC3CC3)c(=O)c2n1,-1.43%
10,CN(C)CCN1CCOC2(CCN(c3nccs3)CC2)c2ccccc21,-1.99%
11,CCn1cc(NC(=O)C2CCN(CC(=O)NCC(C)C)CC2)cn1,-7.52%
12,Cc1ccc(C)c2c(O)cc(CNCC(=O)N3CCCC3)nc12,-12.4%
13,O=C(c1cccc2c1OCO2)N1CCCC(n2cccn2)C1 (stereo not given),-8.72%
14,COc1ccc(C(=O)N2CCO[C@H]3[C@H](OCC4CC4)CC[C@@H]32)cc1F,18.2%
15,Cc1cccc2sc(NC(=O)CN3CCCC4(CC3)CNC(=O)O4)nc12 (stereo not given),-4.26%
16,CCc1nc(CN(C)C2CCN(Cc3ccc(C#N)cc3F)C2)no1 (stereo not given),-7.12%
17,CCC(=O)N(C)Cc1cccc(OC(C)C)c1,12.8%
18,Cc1ncsc1CN1CCN(C)C2(CCC(=O)N(CCO)CC2)C1 (stereo not given),-9.8%
19,CC1CN(CC(=O)Nc2nncs2)CCN1Cc1nccn1C (stereo not given),-11.2%
20,COc1cccc(S(=O)(=O)NC(=O)COc2c(C)cccc2C)c1,-5.84%
21,Cn1cc(N2CCC(NC(=O)c3c(F)cccc3Cl)C2=O)cn1 (stereo not given),0.91%
22,CS(=O)(=O)Cc1ccc(CNC(=O)N2CCC(C(N)=O)C2)cc1 (stereo not given),-6.43%

row,SMILES,cytotoxicity at 10 µM
1,CC(C)(C)c1noc(CN2CCCCC2Cn2cncn2)n1 (stereo not given),-2.4%
2,COc1cccc2[nH]c(C(=O)N3CCNCC3C(N)=O)cc12 (stereo not given),4.57%
3,Cc1ccc2c(c1)C1(CC2)CCN(c2nncs2)CC1,9.43%
4,CCC(=O)Nc1nnc(CCOc2ccccc2OC)s1,2.38%
5,COc1ccccc1OC1CN(C(=O)C(c2ccccc2F)N(C)C)C1 (stereo not given),3.91%
6,CCc1nnc(CNC(=O)CCN2CCN(c3cccc(C)c3)CC2)s1,-1.82%
7,Cc1cnc(N2CCC3(CC2)COCCN(C(C)C)C3)nc1,-121%
8,Cn1c(-c2cc3n(n2)CCCN(CC(=O)O)C3)nc2ccccc21,2.68%
9,CCCn1nc(C)c(CNC(=O)C2COc3c(cccc3OC)C2)c1C (stereo not given),-11.8%
10,CC[C@H](C)[C@H](N)C(=O)Nc1nc(-c2cnc(N3CCOCC3)nc2)cs1,-8.72%
11,CC1CN(C)CCN1CC(=O)NCCOc1ccc2c(c1)OCO2 (stereo not given),-6.66%
12,CCOc1ccc(Cl)cc1CCNC(=O)N1CCCC(CO)C1 (stereo not given),5.46%
13,CN(CCN1CCOC1=O)CC(=O)Nc1ccc(Cl)c(Cl)c1,-52.4%
14,CS(=O)(=O)N1CCC(NC(=O)COc2ccc(Cl)cc2)CC1,-4.05%
15,Cc1ncoc1C(=O)N1C[C@H]2CCC[C@@]2(COCc2cccnc2)C1,4.53%
16,COCCOc1ccccc1C(=O)Nc1c(C)cnn1CC1CC1,1.13%
17,Cc1n[nH]cc1CNCC(O)c1ccc(F)c(F)c1 (stereo not given),6.8%
18,CC(C)Cc1cc(C(=O)NC(C)(CO)CO)n(C)n1,6.57%
19,CCc1noc(CN(CC)C(=O)C2CC(=O)N(Cc3ccncc3)C2)n1 (stereo not given),18.2%
20,Cc1ccc(C2CN(Cc3cccc4[nH]ccc34)CCO2)nc1 (stereo not given),-35.6%
21,Cc1cccc(C2CCCN2Cc2nc(N)nc(N(C)C)n2)c1C (stereo not given),-12.5%
22,Cc1nnc2n1CCN(CCCS(=O)(=O)c1ccccc1)C2,-11.2%

row,SMILES,cytotoxicity at 10 µM
1,COCC[C@]1(O)CCN(C(=O)CCn2c(C)cccc2=O)C[C@H]1C,3.28%
2,Cc1cc(N(C)C)nc(NCCn2cccn2)n1,5.65%
3,CC(=O)NC1CCCN(C(=O)Nc2cccnc2-n2cccn2)C1 (stereo not given),-15.3%
4,Cn1nc(CNC(=O)c2ccc3c(c2)OCO3)c2c1CCOC2,-1.82%
5,O=C(Nc1cccnc1)c1noc2c1CN(S(=O)(=O)C1CC1)CC2,7.06%
6,Cc1cc(C)nc(C2CCN(C(=O)c3cnc(N(C)C)nc3)C2)n1 (stereo not given),-18.1%
7,Cn1cc(C(=O)CC2CCCN2C(=O)c2ccc(Cl)o2)cn1 (stereo not given),-4.57%
8,O=C1N(c2ccsc2)CCC12CCCN(c1ccccn1)C2 (stereo not given),-103%
9,CC(C)[C@H](NS(C)(=O)=O)C(=O)NCc1cc(-c2ccco2)nn1C,-10.5%
10,COC(=O)c1ccc(Cn2cccc(C(F)(F)F)c2=O)s1,-8.03%
11,O=C([C@H]1COC[C@H]2CN(C3CCCC3)C[C@H]21)N1CCOCC1,-105%
12,O=C(Nc1cnn(Cc2ccc(F)cc2Cl)c1)C1CC1,-4.83%
13,CC(C)C(=O)N1CCCC(c2ncncc2-c2ccncc2)C1 (stereo not given),-6.62%
14,CCCC(C)(C)NC(=O)c1ccc(CC2CC(=O)NC2=O)cc1 (stereo not given),-19.7%
15,CCOCC(=O)N1C[C@H]2CCC[C@@]2(COC)C1,0.419%
16,Cc1ncc(C(=O)NCCNc2ncccn2)s1,3.79%
17,CC(C)N(C)CCNC(=O)N1CCN(Cc2ccon2)CC1,-1.58%
18,CCc1ocnc1C(=O)N1CCOC(c2nc(C)n[nH]2)C1 (stereo not given),-12%
19,COC1COC2(CCN(CC3CCOCC3)CC2)C1 (stereo not given),-110%
20,NC(=O)C1CN(C(=O)c2ccc(F)cc2)CCN1CCc1ccccc1 (stereo not given),2.77%
21,CCCc1noc(C(C)N2CC(n3cccn3)C2)n1 (stereo not given),2.13%
22,O=C(NCCCn1cncn1)NCC(c1ccccc1)N1CCCC1 (stereo not given),-3.99%

row,SMILES,cytotoxicity at 10 µM
1,Cc1ccc(N2CCC3(CCC(=O)N3)CC2)nn1,0.903%
2,Cc1cc(NCCC(=O)NC2CCS(=O)(=O)C2)nc(-c2ccncc2)n1 (stereo not given),-6.74%
3,Cc1cc(CN2Cc3ccccc3CC2c2nnc(C)o2)no1 (stereo not given),2.89%
4,Brc1cccc(-c2noc(CN3CCOCC3)n2)c1,-15.2%
5,CCc1ccc(C(=O)N2CCC(N(C)C(=O)OC(C)(C)C)C2)o1 (stereo not given),-48%
6,COc1cccc(N2CCN(C(=O)C(O)CC(C)C)CC2=O)c1 (stereo not given),-14.7%
7,O=C(NCc1cccnc1N1CCCCC1)c1ccc2c(c1)OCO2,-3.76%
8,O=C(c1ccco1)N1C[C@H]2CCCN(CC3CC3)[C@H]2C1,2.36%
9,CC1CCCCN1c1nc2c(c(=O)[nH]1)CCN(Cc1ccccc1O)C2 (stereo not given),-1.97%
10,O=C(Cn1cc(C2CC2)nn1)N(Cc1ccco1)Cc1cccs1,-13.3%
11,CN1C(=O)CC2(CCN(S(=O)(=O)C3CC3)CC2)c2ccccc21,2.04%
12,CC(C)c1cc(C(=O)NC2CCN(CC(N)=O)CC2)nn1C(C)(C)C,-6.95%
13,Cc1nnc(C(C)N2CCN(Cc3noc(C(C)(C)C)n3)CC2)o1 (stereo not given),-13.3%
14,COCCC(=O)N1CCN(CC2CC2)c2ccccc21,-4.5%
15,CSCCC(NC(N)=O)C(=O)NCc1ccc(-n2cccn2)cc1 (stereo not given),18%
16,CC(C)N1CCC(Cc2cncc(-c3cc(F)ccc3C(=O)O)n2)CC1,-8.36%
17,CCC1CN(Cc2nnc(C(C)C)o2)CCC(=O)N1Cc1ccccc1 (stereo not given),3.33%
18,Cc1ccc(CCNC(=O)N2CCCC(Cc3nccn3C)C2)cn1 (stereo not given),-9.26%
19,C1=CCN(c2nc(CC3CC3)nc3c2CCN(C2CCOCC2)CC3)C1,0.0776%
20,CNC(=O)c1ccc(NC(=O)NC(C)c2cc(C)oc2C)c(C)c1 (stereo not given),-10.6%
21,Fc1ccc(CNCc2nnc3n2CC(C(F)(F)F)CC3)c(F)c1 (stereo not given),0.411%
22,CC(C)c1cc(C(=O)NCCn2nc3ccccn3c2=O)n[nH]1,-8.5%

row,SMILES,cytotoxicity at 10 µM
1,CCc1nc(CNCC2CCCN2c2cccnn2)no1 (stereo not given),-12.6%
2,Cc1cnc2[nH]c(C(F)(F)F)c(CN3CCSCC3)c2c1,13.3%
3,COc1ccc(CN2CCc3[nH]nc(C(=O)N(C)C)c3C2)cc1,5.18%
4,CCn1nc2c(cc1=O)CN(CC(=O)Nc1nc(C)c(C)s1)CC2,-8.8%
5,CCN1CCC(N2C[C@H]3OC(=O)N(CCc4cccc(Cl)c4)[C@H]3C2)CC1,-5.4%
6,Cc1occc1C(=O)N1CCC2(CCCN(CC3CC3)C2=O)C1 (stereo not given),-4.58%
7,Cc1nn(C)c(C)c1C1CCCN1C(=O)c1cc[nH]n1 (stereo not given),1.35%
8,Cc1cc(N2CCCN(C(=O)Cc3csc(C)n3)CC2)ccn1,-12%
9,Cc1cccc(C(=O)N2CCCCC2c2[nH]ncc2S(C)(=O)=O)c1 (stereo not given),-7.44%
10,CC(C)(CN1CCC2(CCOCC2)CC1)N1CCOCC1,-148%
11,CNC(=O)c1cc2c(nc1NCC(C)C)CCN(S(=O)(=O)C1CC1)CC2,-4.88%
12,Cc1nn(C)c2nc(-c3ccccn3)nc(NCCC3CCCN3C)c12 (stereo not given),1.91%
13,CN(Cc1ccc(F)cc1)CC1(O)CCN(C(=O)c2ccsc2)C1 (stereo not given),-28.2%
14,OC1CCCOC12CCN(c1ncccn1)CC2 (stereo not given),3.73%
15,Cc1noc(C)c1CN1CCCC2(CCN(CC3CCCC3)C2)C1 (stereo not given),-4.1%
16,CNC(=O)COc1ccc(CNCc2ccc(F)cc2F)cc1,-8.6%
17,CCSCc1ccnc(NC(=O)C2CCOC2)c1 (stereo not given),0.841%
18,Nc1cnc(-c2cccc3c2CCNC3)cn1,-12%
19,CN1CCN(C(=O)Cc2ccccn2)Cc2cccnc21,-7.01%
20,CCN(CC)CC(=O)N1CCCC1Cn1cccn1 (stereo not given),-3.08%
21,O=C1C[C@H]2[C@@H](CCN2C(=O)Cc2ccsc2)N1Cc1cccnc1,-0.331%
22,Cn1ccc(C(=O)N2CCOC3(COCCN(CC4CC4)C3)C2)n1 (stereo not given),7.61%
